The record followed here is ChEMBL document CHEMBL4138103, “Discovery of efficient stimulators for adult hippocampal neurogenesis based on scaffolds in dragon's blood” (Eur J Med Chem, 2017).

In series [1] the test system is Rattus norvegicus. The series can be described thus: In vivo neurogenic activity in Sprague-Dawley rat neural progenitor cells at 2 mg/kg, ip qd preincubated for 28 days followed by BrdU addition at 2 hrs interval for twice on day 29 measured at 28 days post BrdU pulse by BrdU double staining based assay relative to control. In kind it is functional. In outline: (§1)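 SD male rats, 11 weeks old, were given compound ip daily for 28 days in 10% ethanol/soybean oil. On day 29 they received BrdU 100 mg/kg ip twice, 2 h apart, and were perfused 28 days after the last BrdU. Fixed 30 µm cryosections were co-stained for BrdU and NeuN by fluorescence. BrdU+ cells and the BrdU+NeuN+/BrdU+ fraction were counted against vehicle, mean ± SEM, n = 8.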

For series [2], the system named is Rattus norvegicus. The series can be described thus: Effect on AKT expression in Sprague-Dawley rat adult hippocampus at 2.2 to 4 mg/kg, ip qd preincubated for 28 days followed by BrdU addition at 2 hrs interval for twice on day 29 measured at 24 hrs post BrdU pulse by immunoblot assay. In kind it is functional, organism-based. The procedure, abridged:
(§2)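 Male SD rats (received at 10 weeks, acclimatized 7 days) were dosed ip once daily for 28 days. The compounds were given in soybean oil with 10% ethanol, and the vehicle group received 10% ethanol in oil. BrdU was given 100 mg/kg twice, 2 h apart, on day 29. Hippocampal tissue was taken 24 h or 28 days later. Lysates were made in RIPA with protease inhibitors and run on 12% SDS-PAGE. Akt, pAkt, ERK1/2 and pERK1/2 were immunoblotted and read by densitometry against GAPDH, normalized to vehicle = 1.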
(In general: In western blotting, separated proteins are transferred to a membrane and probed.)

The subject of series [3] is Rattus norvegicus. The series can be described thus: In vivo neurogenic activity in Sprague-Dawley rat neural progenitor cells at 2.2 mg/kg, ip qd pretreated for 28 days followed by BrdU addition at 2 hrs interval for twice on day 29 measured after 24 hrs by BrdU incorporation assay. It counts as functional, organism-based. The procedure, abridged:
(§3)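 Male SD rats aged 10 weeks, acclimatized 7 days (11 weeks old at start), dosed ip once daily for 28 days with compound in soybean oil containing 10% ethanol; vehicle group received 10% ethanol in oil. On day 29, BrdU in saline given twice at 100 mg/kg, 2 h apart. Rats sacrificed 24 h after the last BrdU. BrdU+ cells in SGZ-GCL counted by DAB immunostaining of 30 µm cryosections; n = 8; mean ± SEM.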
For orientation: Uptake of a labelled nucleoside into DNA is a usual measure of proliferation.

The subject of series [4] is Rattus norvegicus. Briefly: In vivo neurogenic activity in Sprague-Dawley rat neural progenitor cells assessed as differentiation of new born NPCs to mature functional neurons at 4 mg/kg, ip qd preincubated for 28 days followed by BrdU addition at 2 hrs interval for twice on day 29 measured at 28 days post BrdU pulse by NeuN/BrdU double staining based assay relative to control. In outline:
as §1

Series [5] concerns Rattus norvegicus. Briefly: Effect on ERK expression in Sprague-Dawley rat adult hippocampus at 2.2 to 4 mg/kg, ip qd preincubated for 28 days followed by BrdU addition at 2 hrs interval for twice on day 29 measured at 24 hrs post BrdU pulse by immunoblot assay. It counts as functional, organism-based. The procedure, abridged: as §2
Series [6] has as its system Rattus norvegicus. Briefly: Downregulation of ERK phosphorylation in Sprague-Dawley rat adult hippocampus at 2.2 to 4 mg/kg, ip qd preincubated for 28 days followed by BrdU addition at 2 hrs interval for twice on day 29 measured at 24 hrs post BrdU pulse by immunoblot assay. In kind it is functional, organism-based. The following applies: in the assay text read “Upregulation” for “Downregulation”. The procedure, abridged: as §2

The nature of series [7]: Cytotoxicity against human SH-SY5Y cells assessed as cell survival at 1000 uM after 24 hrs by MTT assay relative to control. In kind it is cell-based. The following applies: read-out: Survival. In outline: (§4)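 SH-SY5Y human neuroblastoma cells seeded at 5 × 10⁴ cells/mL, incubated 24 h at 37 °C, then exposed to compounds at final concentrations of […] for 24 h. MTT added for a further 4 h at 37 °C. Absorbance read at 570 nm and reported as percent viability. Five parallel samples per condition.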
(Tetrazolium assays rely on reduction of a dye to a coloured formazan, in cell work by metabolically active cells.)

The subject of series [8] is Rattus norvegicus. Briefly: Effect on AKT expression in Sprague-Dawley rat adult hippocampus at 2 to 20 mg/kg, ip qd preincubated for 28 days followed by BrdU addition at 2 hrs interval for twice on day 29 measured at 28 days post BrdU pulse by immunoblot assay. It counts as functional, organism-based. In outline: as §2
Series [9] concerns Rattus norvegicus. The series can be described thus: Downregulation of ERK phosphorylation in Sprague-Dawley rat adult hippocampus at 2 to 20 mg/kg, ip qd preincubated for 28 days followed by BrdU addition at 2 hrs interval for twice on day 29 measured at 28 days post BrdU pulse by immunoblot assay. In kind it is functional, organism-based. The procedure, abridged:
as §2

Series [10] can be described thus: Cytotoxicity against human SH-SY5Y cells assessed as cell survival at 500 uM after 24 hrs by MTT assay relative to control. The following applies: read-out: Survival. In kind it is cell-based. In outline: as §4
Series [11] has as its system Rattus norvegicus. The series can be described thus: In vivo neurogenic activity in Sprague-Dawley rat neural progenitor cells assessed as differentiation of new born NPCs to mature functional neurons at 20 mg/kg, ip qd preincubated for 28 days followed by BrdU addition at 2 hrs interval for twice on day 29 measured at 28 days post BrdU pulse by NeuN/BrdU double staining based assay relative to control. The procedure, abridged:
as §1

In series [12] the test system is Rattus norvegicus. The series can be described thus: Downregulation of AKT phosphorylation in Sprague-Dawley rat adult hippocampus at 2.2 to 4 mg/kg, ip qd preincubated for 28 days followed by BrdU addition at 2 hrs interval for twice on day 29 measured at 24 hrs post BrdU pulse by immunoblot assay. In kind it is functional, organism-based. The following applies: in the assay text read “Upregulation” for “Downregulation”. In outline: as §2

In series [13] the test system is Rattus norvegicus. The series can be described thus: In vivo neurogenic activity in Sprague-Dawley rat neural progenitor cells assessed as differentiation of new born NPCs to mature functional neurons at 2 mg/kg, ip qd preincubated for 28 days followed by BrdU addition at 2 hrs interval for twice on day 29 measured at 28 days post BrdU pulse by NeuN/BrdU double staining based assay relative to control. The procedure, abridged: as §1

Series [14] in a line: Cytotoxicity against human SH-SY5Y cells assessed as cell survival at 100 uM after 24 hrs by MTT assay relative to control. In kind it is cell-based. The following applies: read-out: Survival. The procedure, abridged:
as §4

Series [15] deals with Rattus norvegicus. Briefly: In vivo neurogenic activity in Sprague-Dawley rat neural progenitor cells at 4 mg/kg, ip qd pretreated for 28 days followed by BrdU addition at 2 hrs interval for twice on day 29 measured after 24 hrs by BrdU incorporation assay relative to control. It counts as functional. In outline:
as §3

Series [16] relates to Rattus norvegicus. Briefly: Downregulation of AKT phosphorylation in Sprague-Dawley rat adult hippocampus at 2 to 20 mg/kg, ip qd preincubated for 28 days followed by BrdU addition at 2 hrs interval for twice on day 29 measured at 28 days post BrdU pulse by immunoblot assay. It counts as functional, organism-based. The procedure, abridged: as §2
Series [17] has as its system Rattus norvegicus. Briefly: Effect on ERK expression in Sprague-Dawley rat adult hippocampus at 2 to 20 mg/kg, ip qd preincubated for 28 days followed by BrdU addition at 2 hrs interval for twice on day 29 measured at 28 days post BrdU pulse by immunoblot assay. It counts as functional, organism-based. In outline:
as §2

Molecules are shown by their SMILES. The source made the active and inactive calls. The calls are words filed in the database; no cut-off is given here.

Turning to `CC(=O)Nc1ccc(/C=C/c2ccc3c(c2)OCO3)cc1`, the “fold change (FC)” value in the series with Rattus norvegicus [1] was 4.2; with Rattus norvegicus [4], 3.1; with Rattus norvegicus [11] it was 2.3; in the series on Rattus norvegicus [13], 4.6. Besides, the result in the series with Rattus norvegicus [2], with Rattus norvegicus [3], in the series with Rattus norvegicus [5], in the series with Rattus norvegicus [6], with Rattus norvegicus [8] and with Rattus norvegicus [9] was Active. The result in the series on Rattus norvegicus [12], in the series with Rattus norvegicus [15], with Rattus norvegicus [16] and in the series with Rattus norvegicus [17] was Active. Further, the viability at 24 h, 1000 µM in [7] was 80.4%. Besides, the viability at 24 h, 500 µM in series [10] is 91.9%. Further, the viability at 24 h, 100 µM in [14] turned out to be 97%.
